Data set [1] has as its system Cell membrane. As to the kind of experiment: Induction of cell membrane permeability Staphylococcus epidermidis clinical isolate 23 assessed as residual polarized cells at 0.4 ug/ml by Texas Red-H/FITC-H staining based flow cytometry (reference value: 69.6%). Conditions: dose 0.4 µg/ml. It is filed as subcellular. The essentials: (§1)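 Membrane potential read by flow cytometry. Bacteria were stained with DiOC2, then exposed to the agent; red fluorescence marks polarized cells and green marks depolarized cells. CCCP served as the positive control and daptomycin as the depolarizing reference at 0.4 μg/mL. Test concentrations were 0.8, 1.6 and 3.125 μg/mL, with a 15 min exposure.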

Data set [2] relates to Cell membrane. The data set can be described thus: Induction of cell membrane permeability Staphylococcus epidermidis clinical isolate 23 assessed as depolarized cells at 0.4 ug/ml by Texas Red-H/FITC-H staining based flow cytometry (reference value: 2.7%). It is filed as subcellular. Conditions: dose 0.4 µg/ml. A digest of the protocol:
as §1

The subject of data set [3] is Cell membrane. As to the kind of experiment: Induction of cell membrane permeability Staphylococcus epidermidis clinical isolate 23 assessed as residual polarized cells by Texas Red-H/FITC-H staining based flow cytometry (reference value: 69.6%). It is filed as subcellular. The essentials: as §1
(In general: In flow cytometry, cells or beads pass a laser one at a time.)

The test system of data set [4] is Cell membrane. The data set can be described thus: Induction of cell membrane permeability Staphylococcus epidermidis clinical isolate 23 assessed as depolarized cells by Texas Red-H/FITC-H staining based flow cytometry (reference value: 2.7%). It is filed as subcellular. The essentials:
as §1

Data set [5] deals with Staphylococcus epidermidis. The data set can be described thus: Antibiofilm activity against Staphylococcus epidermidis clinical isolates assessed as inhibition of biofilm formation measured after 24 hrs by confocal laser scanning microscopy analysis. It is filed as functional.
Data set [6] can be described thus: Selectivity index, ratio of IC50 for cytotoxicity against human BJ cells to MIC for antibacterial activity against multidrug resistant Staphylococcus epidermidis clinical isolates. It is filed as toxicity, cell-based. As to conditions: read-out: Selectivity Index. A digest of the protocol: (§2)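 SI is IC50 divided by the mean MIC across clinical multidrug-resistant S. epidermidis isolates (81 strains). IC50 came from an MTT assay after 24 h treatment of H9c2 cardiomyocytes or BJ skin fibroblasts, n = 3. MIC was measured by broth microdilution.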

The subject of data set [7] is Staphylococcus epidermidis. As to the kind of experiment: Antibiofilm activity against Staphylococcus epidermidis clinical isolates assessed as eradication of existing biofilms measured after 24 hrs by confocal laser scanning microscopy analysis. It counts as functional.
The nature of data set [8]: Selectivity index, ratio of IC50 for cytotoxicity against rat H9c2 cells to MIC for antibacterial activity against multidrug resistant Staphylococcus epidermidis clinical isolates. It counts as toxicity, cell-based. Conditions: read-out: Selectivity Index. The essentials:
as §2

Data set [9] can be described thus: Selectivity index, ratio of IC50 for rat H9c2 cells to IC50 for human BJ cells. As to conditions: H9c2 cells and BJ cells, read-out: Ratio IC50. It is filed as toxicity.
The test system of data set [10] is Acinetobacter baumannii. The data set can be described thus: Antibacterial activity against Acinetobacter baumannii ATCC 19606 assessed as inhibition of bacterial growth by broth microdilution method. It counts as functional. (In broth dilution the organism is exposed to a series of concentrations in liquid medium.)
Data set [11] relates to Pseudomonas aeruginosa. The data set can be described thus: Antibacterial activity against Pseudomonas aeruginosa ATCC 27853 assessed as inhibition of bacterial growth by broth microdilution method. It is filed as functional.
In data set [12] the test system is Escherichia coli. As to the kind of experiment: Antibacterial activity against Escherichia coli ATCC 25922 assessed as inhibition of bacterial growth by broth microdilution method. It counts as functional.
The subject of data set [13] is Staphylococcus epidermidis. As to the kind of experiment: Antibacterial activity against multidrug-resistant and biofilm producer Staphylococcus epidermidis ATCC 35984 assessed as inhibition of bacterial growth by broth microdilution method. It is filed as functional. The essentials:
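Preliminary MIC screen by broth microdilution against three reference strains (methicillin-susceptible, multidrug-resistant/biofilm-producing S. epidermidis, and biofilm-producing S. aureus); MIC reported in μg/mL.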

For data set [14], the system named is Cell membrane. As to the kind of experiment: Induction of cell membrane permeability Staphylococcus epidermidis clinical isolate 23 assessed as residual polarized cells at 0.8 ug/ml by Texas Red-H/FITC-H staining based flow cytometry (reference value: 69.6%). It is filed as subcellular. As to conditions: dose 0.8 µg/ml. The essentials: (§3)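 Clinical S. epidermidis no. 23 cells were first stained with DiOC2, then treated with compound. Membrane potential was read by flow cytometry within 15 min: red marks polarized cells, green marks depolarized cells. Controls were DiOC2-only cells (negative), CCCP (positive), and daptomycin at 0.4 μg/mL as a depolarizing reference.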

Data set [15] relates to Staphylococcus epidermidis. As to the kind of experiment: Antibiofilm activity against Staphylococcus epidermidis clinical isolate 25 assessed as inhibition of biofilm formation measured after 24 hrs by confocal laser scanning microscopy analysis. It counts as functional. The essentials: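 Clinical S. epidermidis strain no. 25 biofilm exposed to compound for 24 h, stained with FilmTracer SYPRO Ruby biofilm matrix stain, and imaged by confocal microscopy. Untreated compact biofilm served as control.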

The test system of data set [16] is Staphylococcus epidermidis. As to the kind of experiment: Bacteriostatic activity Staphylococcus epidermidis clinical isolate 44 at 0.4 to 25 ug/ml measured upto 1000 mins by broth microdilution method. As to conditions: dose 0.4-25 µg/ml. It is filed as functional, organism-based.
The test system of data set [17] is Cell membrane. As to the kind of experiment: Induction of cell membrane permeability Staphylococcus epidermidis clinical isolate 23 assessed as depolarized cells at 1.6 ug/ml by Texas Red-H/FITC-H staining based flow cytometry (reference value: 2.7%). It is filed as subcellular. As to conditions: dose 1.6 µg/ml. The essentials:
(§4)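 Cells stained with DiOC2, then exposed to test agent (0.8, 1.6, 3.125 μg/mL tested); CCCP positive control, daptomycin 0.4 μg/mL reference depolarizer, DiOC2-only negative control. Membrane potential read by flow cytometry as red (polarized) versus green (depolarized) cell populations; depolarization assessed within 15 min.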

Data set [18] has as its system Cell membrane. As to the kind of experiment: Induction of cell membrane permeability Staphylococcus epidermidis clinical isolate 23 assessed as depolarized cells at 3.125 ug/ml by Texas Red-H/FITC-H staining based flow cytometry (reference value: 2.7%). It is filed as subcellular. Conditions: dose 3.125 µg/ml. A digest of the protocol: as §3
For data set [19], the system named is Cell membrane. As to the kind of experiment: Induction of cell membrane permeability Staphylococcus epidermidis clinical isolate 23 assessed as residual polarized cells at 1.6 ug/ml by Texas Red-H/FITC-H staining based flow cytometry (reference value: 69.6%). It is filed as subcellular. Conditions: dose 1.6 µg/ml. A digest of the protocol: as §4
Data set [20] has as its system Cell membrane. As to the kind of experiment: Induction of cell membrane permeability Staphylococcus epidermidis clinical isolate 23 assessed as depolarized cells at 0.8 ug/ml by Texas Red-H/FITC-H staining based flow cytometry (reference value: 2.7%). It counts as subcellular. As to conditions: dose 0.8 µg/ml. A digest of the protocol:
as §3

SMILES strings stand for the structures. In brackets after ≈: the same amount, converted by molar mass. Activity calls are given as the source filed them. The rule behind the calls is not given here.

In the case of `CCCCCCCCCC(=O)N[C@@H](Cc1c[nH]c2ccccc12)C(=O)N[C@H](CC(N)=O)C(=O)N[C@@H](CC(=O)O)C(=O)N[C@@H]1C(=O)NCC(=O)N[C@@H](CCCN)C(=O)N[C@@H](CC(=O)O)C(=O)N[C@H](C)C(=O)N[C@@H](CC(=O)O)C(=O)NCC(=O)N[C@H](CO)C(=O)N[C@@H]([C@H](C)CC(=O)O)C(=O)N[C@@H](CC(=O)c2ccccc2N)C(=O)O[C@@H]1C`, the values for the Activity in data set [1] and in data set [2] were 1.3% and 7.2%, respectively.
Consider `N#CC(C#N)=NNc1cccc(Cl)c1`, for which the Activity in data set [3] came to 0.1%; in [4], 73.4%.
On to `O=S(=O)(NC1CCN(CCC(Oc2ccc(C(F)(F)F)cc2)c2ccccc2)CC1)c1cccc(Cl)c1` (racemic), for which the MBIC90 entry in data set [5] was “>=125 ug ml-1”. Moreover, the selectivity ratio turned out to be 0.4 in [6], 0.7 in [8] and 2 in data set [9]. Besides, the MBEC90 entry in data set [7] is given as “>=125 ug ml-1”.
For `O=S(=O)(NC1CCN(CCC(Oc2ccc(C(F)(F)F)cc2)c2cccs2)CC1)c1cccc(Cl)c1` (racemic), the MBIC90 entry in data set [5] is “>=125 ug ml-1”. Moreover, the selectivity ratio in [6] was 1; in data set [8], 2.8; in data set [9] it was 2. Further, in data set [7], the MBEC90 entry was “>=125 ug ml-1”.
As for `O=S(=O)(NC1CCN(CCC(Oc2cccc(C(F)(F)F)c2)c2ccccc2)CC1)c1cccc(Cl)c1` (racemic), the MIC in data set [10], in data set [11] and in data set [12] was at least 25 µg/mL throughout.
For the molecule `O=S(=O)(NC1CCN(CCC(Oc2ccc(C(F)(F)F)cc2)c2cccs2)CC1)c1cccc(C(F)(F)F)c1` (racemic), the MIC in data set [13] turned out to be 0.2 µg/mL (≈ 0.337 µM).
As to `O=C(Nc1cccc(Cl)c1)NC1CCN(CCC(Oc2ccc(C(F)(F)F)cc2)c2cccs2)CC1` (racemic), the Activity stood at 43.5% in data set [14]; 72.4% in data set [17]; 55.2% in data set [18]; 1.9% in data set [19]; 34.7% in data set [20]. The MBIC in [15] came out at 7.8 µg/mL. The MBIC90 in data set [5] came to 31.25 µg/mL. Besides, the selectivity ratio turned out to be 7.5 in [6], 15.3 in data set [8] and 2 in [9]. Further, the MBEC90 in data set [7] stood at 31.25 µg/mL. The MIC in data set [10], in [11] and in data set [12] was above 50 µg/mL throughout. Besides, the result in [16] was Active.
`O=S(=O)(NC1CCN(CCC(Oc2ccc(C(F)(F)F)cc2)c2cccs2)CC1)c1cccc(Br)c1` (racemic): the MIC in data set [13] was found to be 0.4 µg/mL (≈ 0.663 µM).
For the molecule `CC(=O)NC[C@H]1CN(c2ccc(N3CCOCC3)c(F)c2)C(=O)O1` [LINEZOLID], the MBIC90 in data set [5] is 50 µg/mL. The MBEC90 in [7] was found to be 50 µg/mL. The selectivity ratio in data set [8] was found to be 7.3. Besides, the result in data set [16] was Active.

Source of the values: ChEMBL document CHEMBL5344467, “Improving Activity of New Arylurea Agents against Multidrug-Resistant and Biofilm-Producing Staphylococcus epidermidis” (ACS Med Chem Lett, 2024).
